# Source: PubChem BioAssay
# The other results are listed elsewhere or left out. A number with no mark means an inactive call. Active and inactive are the calls of the source.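 Rule for the calls, unless noted: active = mean activation over triplicate wells above the hit cutoff derived from the earlier primary screen (cut at about 11% in these data); inactive = the rest.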
# Test system: DAF-12 nuclear receptor (Heterodera glycines), GAL4-LBD fusion
# Assay: hgDAF-12 GAL4 fusion reporter activation, retest – cell-based, luminescence, HEK293, GAL4-LBD fusion, confirmation (AID 743050);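 note: 0% = DMSO low control and 100% = 2 mM sodium butyrate high control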
# Details: HEK293 GAL4-hgDAF12 luciferase reporter, agonist mode; at 6.8 µM; hits give high values; percent of butyrate response
row,Compound,activation
1,CCc1ccc(NC2Nc3cc(C)nn3S2)cc1 (stereo not drawn),18.8% (active)
2,Cc1ccccc1Nc1nc(N)nc(CSc2ccccc2)n1,17.7% (active)
3,COc1ccc2nc(SCc3ccccc3)nc(C)c2c1,17.7% (active)
4,Clc1ccc(Nc2nc(-c3cccs3)cs2)nc1,13.1% (active)
5,O=C(Nc1ccc(-c2nnc(-c3ccccc3)o2)cc1)C1CCCO1 (stereo not drawn),15.9% (active)
6,Cc1cccc(NC(=O)Nc2ccc3c(c2)OCO3)n1,18.4% (active)
7,Cc1cc(Cl)ccc1OCc1nc(-c2ccncc2)no1,15.6% (active)
8,CC(=O)Nc1cccc(-c2csc(Nc3cccc(C)n3)n2)c1,19% (active)
9,NC(=O)Cc1ccc2sc(-c3ccccc3)nc2c1,17.4% (active)
10,O=C(Nc1ccc2c(c1)CCC2)c1ccc(Br)s1,24.6% (active)
11,Cc1ccc(NC(=O)c2csc3c2CCCC3)cc1,17.6% (active)
12,CN(C)c1ccnc2sc(C(=O)c3ccccc3)c(N)c12,14.2% (active)
13,O=C(Nc1ccc2oc(-c3ccccc3F)nc2c1)c1ccco1,11.9% (active)
14,c1ccc(Nc2nc(-c3ccncc3)cs2)nc1,16.8% (active)

# Molecular target: Oxysterols receptor LXR-beta (Homo sapiens) (UniProt P55055)
# Assay: nonspecific reporter activation via LXR – cell-based, luminescence, HEK293, H. glycines campaign, counter-screen for hgDAF-12 agonist project, confirmation (AID 743051;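 active = mean activation of the triplicate above a set limit carried over from the primary screen, none filed active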)
# Details: HEK293 Gal4-LXR luciferase reporter, 24 h; at 6.8 µM; hits give high values
# Outline: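 test system = Gal4-LXR luciferase reporter HEK293 cells | times = 3 h cell plating, then 24 h compound exposure at 37 °C | signal = luciferase luminescence | benchmarks = DMSO low control, 0.68% final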
# Sequence of Oxysterols receptor LXR-beta (Homo sapiens) (P55055 whole entry, looked up): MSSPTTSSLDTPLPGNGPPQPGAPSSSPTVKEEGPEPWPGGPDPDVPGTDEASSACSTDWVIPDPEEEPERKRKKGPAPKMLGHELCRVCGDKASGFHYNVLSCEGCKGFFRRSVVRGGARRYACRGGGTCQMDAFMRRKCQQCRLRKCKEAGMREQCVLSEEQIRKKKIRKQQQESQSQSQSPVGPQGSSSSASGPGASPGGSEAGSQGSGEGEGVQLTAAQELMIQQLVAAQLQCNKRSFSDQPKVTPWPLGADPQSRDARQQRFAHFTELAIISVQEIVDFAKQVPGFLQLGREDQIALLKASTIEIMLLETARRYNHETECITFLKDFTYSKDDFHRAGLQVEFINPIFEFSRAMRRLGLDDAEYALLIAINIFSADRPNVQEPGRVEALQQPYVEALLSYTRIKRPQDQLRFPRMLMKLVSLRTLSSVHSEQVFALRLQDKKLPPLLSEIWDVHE
row,Compound,activation
1,CCc1ccc(NC2Nc3cc(C)nn3S2)cc1 (stereo not drawn),0.76%
2,Cc1ccccc1Nc1nc(N)nc(CSc2ccccc2)n1,0.84%
3,COc1ccc2nc(SCc3ccccc3)nc(C)c2c1,1%
4,Clc1ccc(Nc2nc(-c3cccs3)cs2)nc1,0.65%
5,O=C(Nc1ccc(-c2nnc(-c3ccccc3)o2)cc1)C1CCCO1 (stereo not drawn),0.9%
6,Cc1cccc(NC(=O)Nc2ccc3c(c2)OCO3)n1,0.79%
7,Cc1cc(Cl)ccc1OCc1nc(-c2ccncc2)no1,0.57%
8,CC(=O)Nc1cccc(-c2csc(Nc3cccc(C)n3)n2)c1,1.17%
9,NC(=O)Cc1ccc2sc(-c3ccccc3)nc2c1,0.66%
10,O=C(Nc1ccc2c(c1)CCC2)c1ccc(Br)s1,1.14%
11,Cc1ccc(NC(=O)c2csc3c2CCCC3)cc1,0.8%
12,CN(C)c1ccnc2sc(C(=O)c3ccccc3)c(N)c12,0.47%
13,O=C(Nc1ccc2oc(-c3ccccc3F)nc2c1)c1ccco1,0.57%
14,c1ccc(Nc2nc(-c3ccncc3)cs2)nc1,0.86%
